According to publication PMC11047177 (ESMO Open, 2024):

Test: Phase I study NCT03854227: DLTs and adverse events
Assay type: in vivo, human
Outline: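 Open-label, multicentre first-in-human trial in adults (ECOG 0–1) with advanced or metastatic tumours. Oral test compound, q.d. or b.i.d., on an empty stomach in continuous 28-day cycles. Part 1 started at 0.5 mg q.d., with escalation guided by a two-parameter Bayesian logistic regression model on cycle 1 DLTs. Part 2 ran at 6 mg q.d. AEs were graded by CTCAE 5.0 and summarised descriptively by dose level.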

[1] = Part 2 N = 26, 6 mg q.d., any grade
[2] = Part 2 N = 26, 6 mg q.d., grade ≥3
[3] = overall (part 1 + part 2), N=54

## Cc1ncnc2c1ccn2[C@@H]1C[C@H](Oc2cc(C(F)F)c(F)c3c2CNCC3)[C@@H](O)[C@H]1O [PF-06939999]
Part 1 N = 28, any grade
  TRAE Anemia: 12 (43) n (%)
  TRAE Any: 24 (86) n (%)
  TRAE Decreased appetite: 6 (21) n (%)
  TRAE Dysgeusia: 9 (32) n (%)
  TRAE Dyspepsia: 2 (7) n (%)
  TRAE Fatigue: 9 (32) n (%)
  TRAE Hypomagnesemia: 4 (14) n (%)
  TRAE Leukopenia: 3 (11) n (%)
  TRAE Nausea: 8 (29) n (%)
  TRAE Neutropenia: 3 (11) n (%)
  TRAE Thrombocytopenia (including platelet count decreased): 9 (32) n (%)
  TRAE Vomiting: 1 (4) n (%)
  TRAE Weight decreased: 0 n (%)
Part 1 N = 28, grade ≥3
  TRAE Anemia: 8 (29) n (%)
  TRAE Any: 12 (43) n (%)
  TRAE Decreased appetite: 0 n (%)
  TRAE Dysgeusia: 0 n (%)
  TRAE Dyspepsia: 0 n (%)
  TRAE Fatigue: 2 (7) n (%)
  TRAE Hypomagnesemia: 0 n (%)
  TRAE Leukopenia: 0 n (%)
  TRAE Nausea: 0 n (%)
  TRAE Neutropenia: 1 (4) n (%)
  TRAE Thrombocytopenia (including platelet count decreased): 6 (21) n (%)
  TRAE Vomiting: 0 n (%)
  TRAE Weight decreased: 0 n (%)
[1]
  TRAE Anemia: 11 (42) n (%)
  TRAE Any: 21 (81) n (%)
  TRAE Decreased appetite: 7 (27) n (%)
  TRAE Dysgeusia: 3 (12) n (%)
  TRAE Dyspepsia: 4 (15) n (%)
  TRAE Fatigue: 6 (23) n (%)
  TRAE Hypomagnesemia: 1 (4) n (%)
  TRAE Leukopenia: 2 (8) n (%)
  TRAE Nausea: 9 (35) n (%)
  TRAE Neutropenia: 1 (4) n (%)
  TRAE Thrombocytopenia (including platelet count decreased): 13 (50) n (%)
  TRAE Vomiting: 3 (12) n (%)
  TRAE Weight decreased: 3 (12) n (%)
[2]
  TRAE Anemia: 7 (27) n (%)
  TRAE Any: 11 (42) n (%)
  TRAE Decreased appetite: 0 n (%)
  TRAE Dysgeusia: 0 n (%)
  TRAE Dyspepsia: 0 n (%)
  TRAE Fatigue: 1 (4) n (%)
  TRAE Hypomagnesemia: 0 n (%)
  TRAE Leukopenia: 1 (4) n (%)
  TRAE Nausea: 0 n (%)
  TRAE Neutropenia: 1 (4) n (%)
  TRAE Thrombocytopenia (including platelet count decreased): 6 (23) n (%)
  TRAE Vomiting: 0 n (%)
  TRAE Weight decreased: 0 n (%)
Total N = 54, any grade
  TRAE Anemia: 23 (43) n (%)
  TRAE Any: 45 (83) n (%)
  TRAE Decreased appetite: 13 (24) n (%)
  TRAE Dysgeusia: 12 (22) n (%)
  TRAE Dyspepsia: 6 (11) n (%)
  TRAE Fatigue: 15 (28) n (%)
  TRAE Hypomagnesemia: 5 (9) n (%)
  TRAE Leukopenia: 5 (9) n (%)
  TRAE Nausea: 17 (32) n (%)
  TRAE Neutropenia: 4 (7) n (%)
  TRAE Thrombocytopenia (including platelet count decreased): 22 (41) n (%)
  TRAE Vomiting: 4 (7) n (%)
  TRAE Weight decreased: 3 (6) n (%)
Total N = 54, grade ≥3
  TRAE Anemia: 15 (28) n (%)
  TRAE Any: 23 (43) n (%)
  TRAE Decreased appetite: 0 n (%)
  TRAE Dysgeusia: 0 n (%)
  TRAE Dyspepsia: 0 n (%)
  TRAE Fatigue: 3 (6) n (%)
  TRAE Hypomagnesemia: 0 n (%)
  TRAE Leukopenia: 1 (2) n (%)
  TRAE Nausea: 0 n (%)
  TRAE Neutropenia: 2 (4) n (%)
  TRAE Thrombocytopenia (including platelet count decreased): 12 (22) n (%)
  TRAE Vomiting: 0 n (%)
  TRAE Weight decreased: 0 n (%)
All 54 patients, 6 patients
  Patients who discontinued treatment due to AEs: 11%
oral, selected from safety and PK/PD modeling
  Recommended part 2 dose (RP2D): 6 mg q.d.
[3]
  Grade ≥3 TRAE Anemia: 28%
  Grade ≥3 TRAE Fatigue: 6%
  Grade ≥3 TRAE Neutropenia: 4%
  Grade ≥3 TRAE thrombocytopenia/platelet count decreased: 22%
